Results on two compounds are retold here after paper PMC4823011 (The American journal of clinical nutrition, 2014).

For data set [1] the following is noted: model parameter; cited from earlier work.
Data set [2] is classed as in vivo, human. To be noted: caplet 855 nmol oral.
Data set [3] is described as follows: Apparent absorption across the colon calculated with one-compartment model. The class given is in vivo, human. In outline: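 Enteric-coated caplet with about 12.6% coating mass gain. The absorbed mass was estimated from plasma labeled 5-methyltetrahydrofolate concentration using a three-equation, one-compartment model of small-intestinal folate absorption. Volume of distribution was taken as 387 mL/kg body weight. t_lag, the time plasma enrichment stayed at baseline, was set at 1 h. Plasma was sampled hourly after pyloric passage until 2000, then at 24 and 48 h.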

For data set [4] the following is noted: cited from earlier work.
The conditions of data set [5]: 684 nmol (320 μg) cecal infusion after bowel cleansing; cited from earlier work.
The format of data set [6] is in vivo, human. The gist of the method:
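Given after a ≥4-wk washout as an IV injection in 1.35 mL sterile saline (pH 7.0, 74 μg folate/mL). Blood was drawn from the opposite arm at 15 min, then every 30 min for 4 h. Plasma M+5/M+0 molar ratios were measured by LC-MS/MS. Amounts were converted to nmol/person from baseline microbiological plasma folate, blood volume and packed cell volume. Half-life came from a one-phase exponential fit to the descending plasma curve.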

The mark [7] stands for this setting: iv 214 nmol, individual subjects A-I.

Values joined by “and” are separate entries in the source; they are usually repeats but may differ in a detail not shown here. Equal values may be shown once. Read-outs that look alike come from different tables or passages of the source.

`Nc1nc2ncc(CNc3ccc(C(=O)N[C@@H](CCC(=O)O)C(=O)O)cc3)nc2c(=O)[nH]1` [folate]: the “Apparent volume of distribution (V)” value in data set [1] is recorded as 387 mL/kg body weight.

Usually bioavailability stands for the share of a dose that reaches the circulation, judged against a reference dose that is usually intravenous. Turning to `Nc1nc2c(c(=O)[nH]1)N(C=O)C(CNc1ccc(C(=O)N[C@@H](CCC(=O)O)C(=O)O)cc1)CN2` (stereo partly drawn) [[^13C5]5-formyltetrahydrofolate, [glutamyl-^13C5]-[6S]-5-formyltetrahydrofolic acid], in data set [2] (any subject), the “Detection of [13C5]5-formyltetrahydrofolate (parent) in plasma after caplet” value was “did not detect”. For the same compound, the “Cmax of [13C5]5-methyltetrahydrofolate in plasma” value in data set [2] (individual subjects A-F) is 0.5 nmol and 2.0 nmol and 3.7 nmol and 4.0 nmol and 1.6 nmol. In addition, in data set [3] (caplet, one-compartment model, mean, excludes 2 subjects without plasma response), the “Apparent absorption across the colon of the 855-nmol dose” value was 46% and 46.2 ± 16.5%. Also, the bioavailability in data set [3] (human, plasma, oral, 855 nmol) is 34.7 ± 14.3%. Also, in data set [4] (500-nmol orally administered test dose), the “Apparent absorption in the small intestine” value is 38 ± 6% and 38%. Besides, the “Rate of folate absorption across the small intestine” value in data set [4] (oral bolus 421–569 nmol, estimated from published data) is on record as ~ 34 nmol/h. Also, in data set [5], the “Rate of folate absorption after bolus infusion directly into the cecum” value is recorded as 0.6 ± 0.02 nmol/h. In addition, in data set [6] (setting [7]), the “5-formyltetrahydrofolate Cmax (labeled, plasma)” value is 20.0 nmol and 10.2 nmol and 20.3 nmol and 7.1 nmol and 15.9 nmol and 14.1 nmol and 7.5 nmol and 10.9 nmol and 15.2 nmol; the “5-methyltetrahydrofolate Cmax (labeled metabolite, plasma)” value is 6.8 nmol and 6.6 nmol and 10.2 nmol and 3.1 nmol and 7.8 nmol and 10.0 nmol and 5.0 nmol and 6.0 nmol and 5.8 nmol. Also, the “5-formyltetrahydrofolate Cmax (labeled, plasma)” value in data set [6] (iv 214 nmol, mean ± SEM, n = 9) is on record as 13.5 ± 1.6 nmol. For the same compound, in data set [6] (plasma samples collected immediately after iv injection, mean ± SEM), the “Plasma enrichment with [13C5]5-formyltetrahydrofolate” value is reported as 11.6 ± 1.5%.
